What all share (design): dose 5 mg/kg, dosed compound name [14C]CS-1036, route oral
Common to all, as to conditions: in vivo

Series [1] is described as follows: Drug uptake in albino F344/DuCrlCrlj rat fat assessed as ng equivalent of CS-1036 at 5 mg/kg, po after 336 hrs by liquid scintillation counting. The series is classed as ADME, organism-based, Adipose tissue. Put shortly: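 Male F344/DuCrlCrlj rats (bought at 7 weeks, acclimatized 5–6 days; 159–167 g; n = 3 per time point) received a single oral dose of [14C]CS-1036 at 5 mg/kg. White adipose tissue was collected after abdominal aortic bleeding at 1, 4, 8, 24, 72, 168 or 336 h. Samples were counted by LSC with external-standard efficiency correction. Results were converted to ng equivalents per g from specific activity and sample weight.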

Series [2] deals with Kidney. Nature of the series: Drug uptake in albino F344/DuCrlCrlj rat kidney at 5 mg/kg, po after 24 hrs by liquid scintillation counting. Format: ADME, organism-based.
The next series concerns Spleen. Nature of the series: Drug uptake in albino F344/DuCrlCrlj rat spleen at 5 mg/kg, po after 4 hrs by liquid scintillation counting. The series is classed as ADME, organism-based.
The nature of series [3]: Drug uptake in albino F344/DuCrlCrlj rat pituitary gland at 5 mg/kg, po after 24 hrs by liquid scintillation counting. The series is classed as ADME, organism-based.
The next series relates to Small intestine. Nature of the series: Drug uptake in albino F344/DuCrlCrlj rat small intestine at 5 mg/kg, po after 24 hrs by liquid scintillation counting. The series is classed as ADME, organism-based.
Series [4] concerns Harderian gland. Kind of series: Drug uptake in albino F344/DuCrlCrlj rat harderian gland assessed as ng equivalent of CS-1036 at 5 mg/kg, po after 8 hrs by liquid scintillation counting. Format: ADME, organism-based.
For series [5], the system named is Harderian gland. Nature of the series: Drug uptake in albino F344/DuCrlCrlj rat harderian gland at 5 mg/kg, po after 8 hrs by liquid scintillation counting. The series is classed as ADME, organism-based.
A short description of series [6]: Drug uptake in albino F344/DuCrlCrlj rat pituitary gland at 5 mg/kg, po after 72 hrs by liquid scintillation counting. Format: ADME, organism-based.
The test system of a further series is Adrenal gland. Kind of series: Drug uptake in albino F344/DuCrlCrlj rat adrenal gland assessed as ng equivalent of CS-1036 at 5 mg/kg, po after 4 hrs by liquid scintillation counting. Format: ADME, organism-based.
The next series deals with Cerebellum. Nature of the series: Drug uptake in albino F344/DuCrlCrlj rat cerebellum at 5 mg/kg, po after 8 hrs by liquid scintillation counting. The series is classed as ADME, organism-based.
The test system of series [7] is Kidney. Kind of series: Drug uptake in albino F344/DuCrlCrlj rat kidney at 5 mg/kg, po after 1 hr by liquid scintillation counting. The series is classed as ADME, organism-based.
In a further series the test system is Pancreas. Kind of series: Drug uptake in albino F344/DuCrlCrlj rat pancreas assessed as ng equivalent of CS-1036 at 5 mg/kg, po after 4 hrs by liquid scintillation counting. The series is classed as ADME, organism-based.

SMILES strings stand for the structures.

In the case of `C[C@H]1O[C@@H](O[C@H]2[C@H](O)[C@@H](O)[C@@H](O[14C@H]3[14C@H](O)[14CH2]N[14C@@H]3[14CH2]O)O[C@@H]2CO)[C@H](O)[C@@H](O)[C@@H]1O`, the Radiolabel recovery in series [1] came out at 63 ngequiv/g; with Kidney [2], 137 ngequiv/g; in the series on Spleen, 35.1 ngequiv/g; in series [3], 70.8 ngequiv/g; in the series on Small intestine, 94.4 ngequiv/g; in the series with Harderian gland [4] it was 24.5 ngequiv/g. Also, the Radiolabel recovery with Harderian gland [5] was 55.9 ngequiv/g; in [6], 22.1 ngequiv/g; in the series with Adrenal gland, 8.6 ngequiv/g; in the series on Cerebellum, 8.3 ngequiv/g; with Kidney [7] it was 520 ngequiv/g; in the series on Pancreas it was 52 ngequiv/g.

For the origin of these results see ChEMBL document CHEMBL3526002, “Tissue distribution and identification of radioactivity components at elimination phase after oral administration of [¹⁴C]CS-1036, an α-amylase inhibitor, to rats” (Drug Metab Dispos, 2013).
